TAG inh: inhibitors of triacylglycerol accumulation | H9c2 cells, Nile Red lipid (TAG) fluorescence; cells loaded with 200 µM oleic acid | inhibition, % at 12.5 µM | hit rate 0.66% among 230,000 | AID 651582;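 active = pattern-corrected inhibition of lipid staining of at least 50% with the nuclear-stain viability signal not falling by more than 50%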;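 note: 0% = DMSO wells and 100% = triacsin C control wells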
SMARCA2 activ: activators of SMARCA2 function | AID 652017 | hit rate 1% among 370,000 | activation, % at 9.1 µM | MG213 cells, MMTV-luciferase reporter, dexamethasone, overnight; in the data active = activation above about 7.8%;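 note: 0% = vehicle wells and 100% = reference activator wells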
TbMetRS inhib: blocks T. brucei methionyl-tRNA synthetase activity; inhibition, % at 11.9 µM; hit rate 0.4% among 360,000; purified T. brucei MetRS, ATP depletion, Kinase-Glo luminescence;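 active = inhibition above a per-plate cutoff of the control wells' mean inhibition plus 3 SD, cut at about 5.5% in these data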;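 note: 0% = DMSO wells median and 100% = median of wells with control inhibitor compound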
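Dosing: 11.9 µM single point; system: parasite MetRS enzyme; technique: luminescence of leftover ATP; times: 15 min enzyme-compound preincubation, 2 h reaction, 10 min detection, 25 °C; replicates: each compound tested once; read-out basis: percent inhibition relative to median high and low control wells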
Efflux pump inh: antifungal efflux pump inhibition, Nile Red retention | S. cerevisiae Candida pump triplex | inhibition, % at 10 µM | hit rate 0.44% among 330,000;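 active = plate passing quality check with inhibition over a set limit, or well fluorescence over plate mean plus 4 SD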;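 note: Nile Red retained in pooled yeast measured as flow cytometry median fluorescence; 0% = buffer negative control and 100% = Enniatin B positive control; higher means more Nile Red kept so more efflux inhibition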
AHR activator: human AHR activation | hit rate 2.5% among 320,000 | AHR-responsive luciferase reporter cells, luminescence | activation, % at 5 µM | P35869; in the data active = activation above about 47%;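 note: 0% = vehicle wells and 100% = reference agonist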
Target sequence (P35869 whole entry, looked up): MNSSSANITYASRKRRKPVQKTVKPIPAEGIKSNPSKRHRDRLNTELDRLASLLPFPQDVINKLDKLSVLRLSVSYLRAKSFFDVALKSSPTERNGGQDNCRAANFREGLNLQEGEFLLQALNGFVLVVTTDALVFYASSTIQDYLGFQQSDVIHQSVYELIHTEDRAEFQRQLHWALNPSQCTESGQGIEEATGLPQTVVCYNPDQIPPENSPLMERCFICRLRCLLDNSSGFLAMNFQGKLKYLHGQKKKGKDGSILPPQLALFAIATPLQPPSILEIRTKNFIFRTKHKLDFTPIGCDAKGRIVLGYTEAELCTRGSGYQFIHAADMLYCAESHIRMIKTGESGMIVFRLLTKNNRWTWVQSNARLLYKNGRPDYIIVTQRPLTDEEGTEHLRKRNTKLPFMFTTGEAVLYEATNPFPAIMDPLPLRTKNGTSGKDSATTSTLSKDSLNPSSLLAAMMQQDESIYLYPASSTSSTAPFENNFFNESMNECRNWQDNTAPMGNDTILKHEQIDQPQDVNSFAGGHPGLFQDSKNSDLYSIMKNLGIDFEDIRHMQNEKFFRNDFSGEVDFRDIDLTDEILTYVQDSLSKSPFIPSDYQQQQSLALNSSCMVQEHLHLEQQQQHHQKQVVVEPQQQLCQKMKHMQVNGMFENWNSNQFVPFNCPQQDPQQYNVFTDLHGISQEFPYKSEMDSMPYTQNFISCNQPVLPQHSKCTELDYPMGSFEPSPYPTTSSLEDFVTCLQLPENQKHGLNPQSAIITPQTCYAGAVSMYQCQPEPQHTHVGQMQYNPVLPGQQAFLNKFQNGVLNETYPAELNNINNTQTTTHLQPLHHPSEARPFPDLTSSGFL
TbMetRS confirm: Trypanosoma brucei MetRS inhibition confirmed. shares compounds with TbMetRS inhib. T. brucei MetRS enzyme, luminescence (ATP depletion). inhibition, % at 11.9 µM. hit rate 93% among 1,400. AID 624412; in the data active = inhibition above about 7%
Jurkat cytotox: kills Jurkat cells in T. brucei MetRS counterscreen; Jurkat cells viability, ATP luminescence; AID 624413; shares compounds with TbMetRS inhib; hit rate 12% among 1,400; inhibition, % at 8.3 µM; in the data active = inhibition above about 15%;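 note: 0% = vehicle and 100% = reference inhibitor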
TbMetRS FP orth: T. brucei MetRS inhibition, orthogonal assay; shares compounds with TbMetRS inhib; purified T. brucei MetRS, fluorescence polarization; inhibition, % at 11.9 µM; hit rate 44% among 1,400; in the data active = inhibition above about 17%;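 note: 0% = vehicle wells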
The depositor's hits bear a star; . = no result shown. Rows were chosen to be rich in hits. Some 4.1% of all compounds tested hit in one or more screens of this group.

SMILES | TAG inh | SMARCA2 activ | TbMetRS inhib | Efflux pump inh | AHR activator | TbMetRS confirm | Jurkat cytotox | TbMetRS FP orth
Cc1ccc(NS(=O)(=O)c2c(C)[nH]c(C)c2C(=O)N2CCCCC2)c(Cl)c1 | . | 0 | 8.4* | 0 | 6 | 21* | 3 | 7
C#CCC1c2ccccc2CCN1CC=C (stereo not drawn) | . | 2 | . | . | . | . | . | .
N#Cc1ccc(CSc2nnc(Nc3ccccc3)s2)cc1 | -47 | -4 | 52* | 0 | -5 | 64* | -1 | 39*
Cc1cc(SCC(=O)N/N=C/c2ccc(O)c(O)c2O)c(C)cc1Br | . | -4 | 76* | 0 | 6 | 103* | 56* | 84*
CCCN(CCC)CCNC(=O)c1cc2c(-c3ccc(Cl)cc3)nn(C)c2s1 | . | 0 | -1 | 0 | 39 | . | . | .
COc1cccc(/C=c2\s/c(=C/C(=O)c3ccc(C)cc3)[nH]c2=O)c1OC | . | -1 | -1 | 0 | 2 | . | . | .
Cc1cccc(NC(=O)c2cccc3c2-c2ccccc2C3=O)c1C | . | 3 | . | . | . | . | . | .
COc1ccc(CN2CCN(Cc3c[nH]c4ccccc34)CC2CCO)c(F)c1 (stereo not drawn) | 8 | 0 | 22* | 0 | 7 | 42* | 3 | 14
COCCCNC(=O)c1cc2c(-c3cccc(OC)c3)nn(C)c2s1 | . | 1 | -1 | 0 | 44 | . | . | .
CN(C)S(=O)(=O)c1cccc(NC(=O)Cc2ccc(Cl)cc2)c1 | . | 0 | 15* | 0 | 0 | 27* | 3 | 21*
CCCCOc1cccc(OCC(=O)Nc2nc3ccccc3[nH]2)c1 | -8 | 0 | 36* | -4 | 6 | 48* | 1 | 14
O=C1C2Sc3[nH]c(=O)sc3C(c3cc([N+](=O)[O-])ccc3O)C2C(=O)N1c1ccccc1 (stereo not drawn) | -7 | -2 | 16* | 0 | 2 | 19* | 0 | 12
N#Cc1c(NCCCO)nc(NCc2ccccc2)c2c1CCN(Cc1ccccc1)C2 | 9 | 1 | 42* | 0 | 12 | 36* | 0 | 19*
C[C@H](c1ccccc1)N1C[C@@H](COCc2ccccc2)Oc2cccc(F)c2S1(=O)=O | . | -6 | . | . | . | . | . | .
O=C(CC1SC(=Nc2ccccc2)N(Cc2ccccn2)C1=O)Nc1ccc(Br)cc1 (stereo not drawn) | . | -2 | 19* | 0 | 20 | 38* | 3 | 16
Cc1ccc(NC(=O)N2CCCc3ccccc32)cc1 | -2 | -1 | -1 | 0 | 5 | . | . | .
COC(=O)c1cc(-c2ccc(Cl)cc2Cl)n[nH]1 | . | 4 | 12* | 0 | 2 | 29* | 7 | 18*
Cc1ccc(OCC(=O)NNC(=O)c2ccc(-n3cncn3)c([N+](=O)[O-])c2)cc1 | 12 | -1 | 16* | 0 | 2 | 41* | -4 | 17*
Nc1ncc(Br)cc1S(=O)(=O)NCCC(=O)Nc1cccc(Cl)c1 | . | -2 | 11* | 0 | 6 | 17* | 0 | 9
COC(=O)c1ccc(Cn2ccc3ccc(-c4ccc5ccn(C(=O)c6ccccc6OC)c5c4)cc32)cc1 | . | 0 | . | . | . | . | . | .
CC(C)C[C@@H](CN1CCCC1CN1C(=S)NC[C@@H]1Cc1ccc(O)cc1)N1C[C@H](Cc2ccccc2)N(CC2CCCCCC2)C1=S (stereo partly drawn) | 74 | 6 | 0 | . | . | . | . | .
OC1(C#Cc2c(-c3ccsc3)sc3ccccc23)CCCCC1 | . | -2 | . | . | . | . | . | .
CCOC(=O)[C@@]12CCCC3=C1N(CCC3)C(=O)[C@H]2CC(=O)NCCCN1CCCC1=O | . | -2 | . | . | . | . | . | .
COCCCNC(=S)NNC(=O)c1ccc(S(=O)(=O)N2CCC(C)CC2)cc1 | 10 | -1 | 59* | 0 | -2 | 80* | 3 | 50*
CCNC(=O)N1CCN(c2ccc(N3CCN(C(=O)NCC)[C@@H](C)C3)c(C)c2)[C@H](C)C1 | . | -4 | . | . | . | . | . | .
SMILES | TAG inh | SMARCA2 activ | TbMetRS inhib | Efflux pump inh | AHR activator | TbMetRS confirm | Jurkat cytotox | TbMetRS FP orth
CN(C)c1ccc(-c2[nH][nH]c(=O)c2NC(=O)c2ccc3ccccc3n2)cc1 | . | 4 | 13* | . | . | 1 | 6 | 2
Cc1ccc2c(c1)C(c1ccccc1)N(C(=O)c1ccc(Br)o1)CC(=O)N2 (stereo not drawn) | -32 | -2 | 1 | 0 | 15 | . | . | .
CN1CCSc2ccc(C(=O)NCc3cccc(Br)c3)cc21 | 1 | -1 | 5.7* | 0 | 42 | 11* | -1 | 1
CC(=O)Nc1ccc(NC(=O)CC2Nc3cccc4cccc(c34)NC2=O)cc1 (stereo not drawn) | -10 | -3 | 1 | 0 | 24 | . | . | .
O=C(NC(=S)Nc1ccc2ncccc2c1)c1ccccc1 | -19 | 4 | 0 | 0 | 19 | . | . | .
O=C(Nc1cccc(F)c1)OC1CC2CC1[C@H]1CCCCN1[C@H]2Cc1ccccc1 (stereo partly drawn) | . | -1 | . | . | . | . | . | .
c1ccc(-c2c[nH]c3ccc(OCc4ccc5ccccc5n4)c(-c4ccccc4)c23)cc1 | . | 1 | . | . | . | . | . | .
O=C(Nc1ccc(C(=O)O)cc1)/C(=C\C=C\c1ccccc1)NC(=O)c1ccc(Br)cc1 | 9 | -5 | 21* | 0 | -1 | 40* | 1 | 39*
C(=N\Nc1nc2ccccc2[nH]1)/c1ccc2ncccc2c1 | 12 | -7 | 4 | 0 | 6 | . | . | .
CCCCN1C(=O)N2CCc3ccccc3C2CS1(=O)=O (stereo not drawn) | . | 1 | . | . | . | . | . | .
Clc1ccc2c(NCc3ccccc3)ccnc2c1 | . | -4 | 7.9* | 0 | 9 | 20* | 19* | 5
COc1ccc(Cn2cc(COC(=O)N3CCOCC3)nn2)cc1 | . | 0 | . | . | . | . | . | .
Cc1cc2c(c(=O)o1)[C@@]1(C(=O)N(C)c3ccccc31)C1=C(CC(C)(C)OC1=O)O2 | . | -4 | . | . | . | . | . | .
COc1ccc(CCC2=NCCN2C(CC(C)C)c2nc3ccccc3[nH]2)cc1 (stereo not drawn) | . | 1 | 12* | . | . | 20* | 7 | 5
COc1ccc(CN2CCC(CNC(=O)NCc3ccccc3)CC2)cc1 | . | -2 | . | . | . | . | . | .
C=CCN1[C@H](Cc2ccccc2)COc2cc(F)ccc2S1(=O)=O | . | -1 | . | . | . | . | . | .
Nn1c(SCc2cccc3ccccc23)nnc1-c1cc(-c2ccc(F)cc2)n[nH]1 | . | -9 | . | . | . | . | . | .
CCOC(=O)[C@@]12CCCC3=C1N(CCC3)C(=O)[C@H]2CC(=O)NCCc1ccccc1OC | . | -3 | . | . | . | . | . | .
CC(C)OCCCN1CC(=O)N2C(c3cccc([N+](=O)[O-])c3)c3[nH]c4ccccc4c3C[C@H]2C1=O (stereo partly drawn) | . | -1 | 93* | 0 | 18 | 95* | 5 | 85*
Clc1ccccc1-c1ccc2ncnc(NCc3ccc4c(c3)OCO4)c2c1 | -6 | -1 | 26* | 0 | 6 | 32* | -2 | 22*
Nc1nnc(CC(=O)N/N=C/c2ccc(-c3ccccc3)o2)s1 | . | 0 | 8.1* | 0 | 39 | 5 | 1 | 9
Cc1cccc(OCCCC(=O)Nc2ccc(N(C)C)cc2)c1 | . | 5 | 0 | 1 | 19 | . | . | .

Source: PubChem
